Reference: ChEMBL document CHEMBL3352271, “Antitrypanosomal quinoline alkaloids from the roots of Waltheria indica” (J Nat Prod, 2014)

Assays:
Trypanosoma cruzi = test: Antitrypanosomal activity against LacZ expressing Trypanosoma cruzi Tuluhaen C2C4 amastigotes; format: functional, organism-based
[1] = test system: Trypanosoma brucei brucei; test: Antitrypanosomal activity against Trypanosoma brucei brucei NYSM bloodstream forms incubated for 46 hrs by alamar blue assay; format: functional, organism-based
Outline: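 Bloodstream parasites grown in HMI-9 medium with 10% FCS, wild type. Plated at a final density of 0.5 × 10^5 cells/mL with compound dilutions for 46 h, then AlamarBlue added for 2 more h. Fluorescence read at excitation 530 nm, emission 584 nm. IC50 from nonlinear sigmoidal dose–response fit; triplicate runs, reported ± SD.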

[2] = Selectivity index, ratio of IC50 against rat L6 cells to IC50 against Trypanosoma cruzi Tuluhaen C2C4; format: toxicity, cell-based; settings: read-out: Ratio IC50
Outline: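 Selectivity index calculated as the IC50 for L6 cytotoxicity divided by the IC50 for antitrypanosomal activity against T. cruzi amastigotes (Tulahuen C4).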

[3] = test system: Trypanosoma brucei rhodesiense; test: Antitrypanosomal activity against Trypanosoma brucei rhodesiense STIB900 trypomastigote forms; format: functional, organism-based
L6 = test: Cytotoxicity against rat L6 cells; format: cell-based

SMILES | IC50 (Trypanosoma cruzi) | IC50 [1] | selectivity ratio [2] | IC50 [3] | IC50 (L6)
CCCCCCCC[C@@H]1CCCc2[nH]c(C)c(OC)c(=O)c21 | 490 nM | > 100 µM | 1.5 | 32.6 µM | 750 nM
CCCCCCCC[C@H]1CC[C@@H](OC)c2c1c(=O)c(OC)c(C)n2OC | 40 nM | > 100 µM | 1.8 | 45.8 µM | 70 nM
CCCCCCCC[C@H]1CCCc2c1c(=O)c(OC)c(C)n2OC | 100 nM | > 100 µM | 1.9 | 53.3 µM | 190 nM
CCCCCCCC[C@H]1CCC(=O)c2[nH]c(C)c(OC)c(=O)c21 | 170 nM | > 100 µM | 1080 | 14.3 µM | 184000 nM
O=C(Cn1ccnc1[N+](=O)[O-])NCc1ccccc1 [BENZNIDAZOLE] | 2900 nM | – | – | – | –
Cc1ccc(C(=O)Nc2ccc(S(=O)(=O)O)c3cc(S(=O)(=O)O)cc(S(=O)(=O)O)c23)cc1NC(=O)c1cccc(NC(=O)Nc2cccc(C(=O)Nc3cc(C(=O)Nc4ccc(S(=O)(=O)O)c5cc(S(=O)(=O)O)cc(S(=O)(=O)O)c45)ccc3C)c2)c1 [SURAMIN] | – | 0.31 µM | – | – | –
CCCCCCCCc1ccc(OC)c2[nH]c(C)c(OC)c(=O)c12 | 1100 nM | 31 µM | 22.7 | 38.6 µM | 25700 nM
CCCCCCCC[C@@H]1CCCc2c1c(=O)c(OC)c(CO)n2OC | 2200 nM | > 100 µM | 10.1 | 87.9 µM | 22100 nM
COc1c(OC)c(C)[n+]([O-])c2c1[C@H](CCCCCc1ccccc1)CCC2 | 3100 nM | – | 13.5 | 55.7 µM | 41100 nM
COc1c(C)n(OC)c2c(c1=O)[C@@H](CCCCCc1ccccc1)CCC2 | 20 nM | 24.1 µM | 33.8 | 30.4 µM | 640 nM
CCCCCCCC[C@H]1CC[C@@H](OC)c2[nH]c(C)c(OC)c(=O)c21 | 230 nM | 80.3 µM | 4 | 38.5 µM | 910 nM
COc1c(C)n(OC)c2c(c1=O)[C@@H](CCCCCc1ccccc1)CC[C@H]2OC | 40 nM | – | 6.5 | 35.9 µM | 260 nM
